Results as given in ChEMBL document CHEMBL1165958, “Compounds from Acorus tatarinowii: determination of absolute configuration by quantum computations and cAMP regulation activity” (J Nat Prod, 2010).
Activity calls are given as the source filed them. No cut-off for these calls is given here.

Organism: Mus musculus
Experiment: Induction of cAMP level in mouse NIE115 cells at 50 uM after 30 mins by Alphascreen cAMP assay
Type: functional, cell-based
Procedure, shortened: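 N1E-115 neuroblastoma cells exposed to each test compound at 50 µM. Intracellular cAMP measured by AlphaScreen and read out as counts per second (cps). Values reported as means with standard error of the mean. Significance marked at p < 0.05, 0.01 and 0.001.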

| Compound | Activity |
| --- | --- |
| COc1cc(OC)c(OC)cc1/C=C\C=O | Active |
| COc1ccc(CC(C)=O)cc1OC | inactive |
| C/C=C\c1cc(OC)c(OC)cc1OC | inactive |
| CC1=CC[C@@]2(CC1=O)[C@H](C(C)C)[C@H](O)C[C@@H]2C | inactive |
| CC(=O)O[C@@H]1C[C@H](C)[C@@]2(CC=C(C)C(=O)C2)[C@@H]1C(C)C | inactive |
| CCC(=O)c1cc(OC)c(OC)cc1OC | Active |
| COc1cc(OC)c(OC)cc1C=O | Active |
| C/C=C/c1cc(OC)c(OC)cc1OC | inactive |
| COc1cc(OC)c(C(=O)C(C)=O)cc1OC | Active |
| COc1cc(OC)c(C(c2cc(OC)c(OC)cc2OC)[C@@H](C)O)cc1OC | Active |
| COc1cc(OC)c(OC)cc1CC(C)=O | Active |
| C[C@H]1CC[C@H]2C(C)(C)C(=O)[C@@]3(C)C[C@@H](O)[C@@]12C3 | inactive |
| C/C=C\c1ccc(OC)c(OC)c1 | inactive |
| CC1=CC[C@]2(CC1=O)[C@@H](C)CC(=O)[C@H]2C(C)C | inactive |
| CC1=CC[C@@]2(CC1=O)[C@@H](C(C)C)C(=O)C[C@@H]2C | inactive |
| C=C1CC[C@@H]2[C@@](O)(C1)[C@H](C(C)C)CC[C@@]2(C)O | inactive |
